Results of several laboratories.
Compare with care: the assays were run in different laboratories.
Target: BDNF/NT-3 growth factors receptor (NTRK2, Homo sapiens, UniProt Q16620)

Structure (SMILES) | read-out | action | technique | concentration | quantity | value
O=C(Nc1cccc(C(=O)Nc2ccc3[nH]ncc3c2)c1)Nc1ccccc1Cl | enzyme activity | inhibitor | FRET | 1 µM | inhibition | 20.6%
CC(C)(C)c1nc2c(s1)c1nc(N)ncc1c1ccc(NS(=O)(=O)c3c(F)cccc3F)c(F)c12 | enzyme activity | inhibitor | radiometric | 1 µM | remaining activity | 65%
O=C1CCc2cc(Nc3cc(OC4CCOCC4)c([N+](=O)[O-])cc3Cl)ccc2N1 | cell-free assay |  | competition with immobilised ligand | 1 µM | remaining binding | 100%
CNC(=O)c1cc(Oc2ccc(NC(=O)Nc3ccc(Cl)c(C(F)(F)F)c3)cc2)ccn1 | cell-free assay |  |  | 10 µM | inhibition | 99%
c1ccc(N2CCN(Cc3nc4ccccc4[nH]3)CC2)nc1 | cell-free assay |  | competition with immobilised ligand | 1 µM | remaining binding | 100%
Cc1sc(C(=O)NC2COC2)cc1-n1cc(NC(=O)Nc2c(F)cccc2Cl)cn1 | enzyme activity | inhibitor |  | 10 µM | remaining activity | 92.4%
Cc1cc(NC(=O)c2cccc3cc(-c4cccc5[nH]nc(N)c45)ccc23)ccc1F | enzyme activity | inhibitor |  | 0.1 µM | activity vs control | 107%
O=C(Nc1ccc2[nH]ncc2c1)c1cccc(NC(=S)Nc2ccc(F)cc2F)c1 | enzyme activity | inhibitor | FRET | 1 µM | inhibition | 9.64%
Cc1ccc(NC(=O)c2ccc(C)c(C(F)(F)F)c2)cc1C#Cc1nn(C2CCC(O)CC2)c2ncnc(N)c12 (centres unmarked) | cell-free assay |  |  | 10 µM | remaining signal | 4%
CNC(=O)Nc1ccc2c(c1)[C@@]1(CC2)OC(=O)N(CC(=O)N(Cc2ccc(F)cc2)[C@@H](C)C(F)(F)F)C1=O | cell-free assay |  | competition with immobilised ligand | 1 µM | remaining binding | 89%
O=C(Nc1cccc(C(=O)Nc2ccc3[nH]ncc3c2)c1)Nc1ccccc1C(F)(F)F | enzyme activity | inhibitor | FRET | 1 µM | inhibition | 25.7%
CCN(CC)CCNC(=O)c1c(C)[nH]c(/C=C2\C(=O)Nc3ccc(F)cc32)c1C | cell-free assay |  |  | 10 µM | inhibition | 100%
CC(C)(O)[C@H]1CC[C@H](Nc2ccc3ncc(-c4cccc(C(F)(F)F)c4)n3n2)CC1 | enzyme activity | inhibitor |  | 1 µM | remaining activity | 7.07%
O=C1NC(=O)c2cc(Nc3ccc(F)cc3)c(Nc3ccc(F)cc3)cc21 | cell-free assay |  |  | 0.5 µM | remaining signal | 91.9%
Nc1cnc(N2CCc3cc(S(=O)(=O)Nc4c(F)cc(Cl)cc4F)cc(N4CCCC4=O)c32)nc1 | cell-free assay |  | competition with immobilised ligand | 1 µM | remaining binding | 100%
O=C(Nc1ccc(Br)cc1)Nc1cccc(C(=O)Nc2ccc3[nH]ncc3c2)c1 | enzyme activity | inhibitor | FRET | 1 µM | inhibition | 15.7%
CN(c1ccnc(CNc2nc(Nc3ccc4c(c3)CC(=O)N4)ncc2C(F)(F)F)n1)S(C)(=O)=O | cell-free assay |  | competition with immobilised ligand | 1 µM | remaining binding | 21%
Cc1cnc(NC2CCOCC2)nc1-n1cnc(C(=O)NC(CN)c2cc(F)cc(Cl)c2)c1 (centres unmarked) | enzyme activity | inhibitor | radiometric | 1 µM | remaining activity | 110%
O=C(Nc1ccc2[nH]ncc2c1)c1cccc(NC(=O)c2cc(C(F)(F)F)ccc2F)c1 | enzyme activity | inhibitor | FRET | 1 µM | inhibition | 13.5%
C[C@@H]1CN(c2cc(-c3n[nH]c4ccc(OC5(C)CC5)cc34)ncn2)C[C@H](C)O1 | cell-free assay |  | competition with immobilised ligand | 0.1 µM | remaining binding | 67%
O=C(Nc1cccc(F)c1)Nc1cccc(C(=O)Nc2ccc3[nH]ncc3c2)c1 | enzyme activity | inhibitor | FRET | 1 µM | inhibition | 19.3%
CCCOc1ccc([C@@H]2[C@@H](C(=O)O)[C@H](c3ccc4c(c3)OCO4)CN2CC(=O)Nc2c(CC)cccc2CC)cc1 | cell-free assay |  | competition with immobilised ligand | 1 µM | remaining binding | 100%
N#CCCc1ccc2c(c1)-c1[nH]c3ccc([N+](=O)[O-])cc3c1CC(=O)N2 | cell-free assay |  |  | 0.5 µM | remaining signal | 86.4%
O=C(Nc1ccc(Oc2ccc(F)cc2)cc1)N1CCc2ncccc2[C@H]1c1ccc(F)cc1 | cell-free assay |  | competition with immobilised ligand | 1 µM | remaining binding | 84%
Nc1ncnc2occ(-c3ccc(NC(=O)Nc4cc(C(F)(F)F)ccc4F)cc3)c12 | cell-free assay |  |  | 20 µM | remaining signal | 1.4%
O=C(Nc1ccc(C(F)(F)F)cc1)Nc1cccc(C(=O)Nc2ccc3[nH]nc(-c4ccccc4)c3c2)c1 | enzyme activity | inhibitor | FRET | 1 µM | inhibition | 14.7%
CCCOc1ccc(OC)c(F)c1C(=O)c1ccc(C(=O)N[C@@H]2CNC[C@H]2NC(=O)c2ccc3[nH]ncc3c2)cc1 | enzyme activity | inhibitor |  | 10 µM | remaining activity | 71%
CN1CCN(CC(=O)Nc2cccc(C(=O)Nc3ccc4[nH]ncc4c3)c2)CC1 | enzyme activity | inhibitor | FRET | 1 µM | inhibition | 13.3%
O=C1Nc2ccc(Cl)cc2C1=Cc1cc(Cl)c(O)c(Cl)c1 | cell-free assay |  |  | 0.5 µM | remaining signal | 61.1%
